Results from ChEMBL document CHEMBL1149410, “Discovery of a potent phenolic N1-benzylidene-pyridinecarboxamidrazone selective against Gram-positive bacteria” (Bioorg Med Chem Lett, 2006).
Converted amounts (≈) assume the structure as drawn. The source made the active and inactive calls. No cut-off for these calls is given here.

Legend:
Staphylococcus aureus [1] = assay: Antibacterial activity against 10 clinical isolate methicillin-resistant strains of Staphylococcus aureus; format: functional
Summary of the method: (§1)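 Agar dilution MIC on Mueller–Hinton agar. Bacteria were spotted with a multipoint inoculator and plates incubated at 37 °C for 18 h. MIC was taken as the lowest concentration inhibiting growth. The panels covered clinical MRSA isolates, methicillin-sensitive S. aureus, enterococci, Gram-negative bacteria and vancomycin-resistant enterococci.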

[2] = test system: Mycolicibacterium fortuitum; assay: Antibacterial activity against Mycobacterium fortuitum; format: functional, organism-based
Summary of the method: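 The Mycobacterium fortuitum reference strain NCTC 10394 was screened for a zone of inhibition on Columbia agar supplemented with horse blood. Compounds were also screened at a single concentration in Middlebrook 7H9 broth with glycerol and ADC enrichment. The MIC was determined in broth when a zone or single-concentration activity was seen.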

PBMC [3] = assay: Toxicity towards human mononuclear leucocytes at 1 mM; format: cell-based; conditions: 1000 µM
Summary of the method: (§2)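 Human mononuclear leucocytes were exposed to compound for 1 h, then held in compound-free medium for 18 h. Cell death was scored by trypan blue exclusion and reported as % leucocyte death. The test concentration was 1 mM, or 0.5 mM where solubility limited it.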

Staphylococcus aureus [4] = assay: Antibacterial activity against methicillin-sensitive Staphylococcus aureus Cowan 1; format: functional; summary of the method: as §1
Escherichia coli [5] = assay: Antibacterial activity against Escherichia coli W3110 R+; format: functional; summary of the method: as §1
[6] = test system: Mycobacterium tuberculosis; assay: Antibacterial activity against Mycobacterium tuberculosis H37Rv at 6.25 ug/ml; format: functional
Summary of the method: (§3)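 Inhibition of M. tuberculosis H37Rv (ATCC 27294) growth was tested in BACTEC 12B medium. Percent inhibition was recorded at a fixed concentration, and MIC was also determined.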

Enterococcus [7] = assay: Antibacterial activity against vancomycin-resistant Enterococcus 3005426; format: functional; summary of the method: as §1
Enterococcus faecalis [8] = assay: Antibacterial activity against Enterococcus faecalis NCTC 5957; format: functional
Summary of the method: (§4)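 Agar dilution MIC on Mueller–Hinton agar, with a multipoint inoculator spotting the organisms. The MIC was the lowest concentration that inhibited growth after 18 h at 37 °C.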

Enterococcus faecalis [9] = assay: Antibacterial activity against Enterococcus faecalis isolate 5; format: functional; summary of the method: as §4
Staphylococcus aureus [10] = assay: Antibacterial activity against methicillin-sensitive Staphylococcus aureus NCTC 10788; format: functional; summary of the method: as §1
Escherichia coli [11] = assay: Antibacterial activity against Escherichia coli W3110 R-; format: functional; summary of the method: as §1
Enterococcus faecium [12] = assay: Antibacterial activity against Enterococcus faecium ACTCC 10541; format: functional; summary of the method: as §4
Enterococcus faecalis [13] = assay: Antibacterial activity against Enterococcus faecalis isolate 2; format: functional; summary of the method: as §1
Enterococcus faecalis [14] = assay: Antibacterial activity against Enterococcus faecalis isolate 4; format: functional; summary of the method: as §4
Enterococcus faecium [15] = assay: Antibacterial activity against Enterococcus faecium NCTC 7171; format: functional; summary of the method: as §4
Pseudomonas aeruginosa = assay: Antibacterial activity against Pseudomonas aeruginosa NCTC 6749; format: functional; summary of the method: as §1
Enterococcus [16] = assay: Antibacterial activity against vancomycin-resistant Enterococcus 3005353; format: functional; summary of the method: as §1
Enterococcus faecalis [17] = assay: Antibacterial activity against Enterococcus faecalis isolate 3; format: functional; summary of the method: as §1
Enterococcus [18] = assay: Antibacterial activity against vancomycin-resistant Enterococcus 3102095; format: functional; summary of the method: as §1
[19] = test system: Stenotrophomonas maltophilia; assay: Antibacterial activity against Stenotrophomonas maltophilia NCTC 10257; format: functional; summary of the method: as §1
Serratia marcescens = assay: Antibacterial activity against Serratia marcescens 4444; format: functional; summary of the method: as §1
Staphylococcus aureus [20] = assay: Antibacterial activity against methicillin-sensitive Staphylococcus aureus NCTC 6571; format: functional; summary of the method: as §1
Enterococcus [21] = assay: Antibacterial activity against vancomycin-resistant Enterococcus 3005323; format: functional; summary of the method: as §1
Enterococcus [22] = assay: Antibacterial activity against vancomycin-resistant Enterococcus 3001562; format: functional; summary of the method: as §1
[23] = test system: Staphylococcus haemolyticus; assay: Antibacterial activity against clinical isolate of Staphylococcus haemolyticus; format: functional; summary of the method: as §4
PBMC [24] = assay: Toxicity towards human mononuclear leucocytes at 0.5 mM; format: cell-based; conditions: 500 µM; summary of the method: as §2
Klebsiella pneumoniae = assay: Antibacterial activity against Klebsiella pneumoniae 327; format: functional; summary of the method: as §1
Enterobacter cloacae = assay: Antibacterial activity against Enterobacter cloacae NCTC 11582; format: functional; summary of the method: as §1
Enterococcus [25] = assay: Antibacterial activity against vancomycin-resistant Enterococcus 3002066; format: functional; summary of the method: as §1
Enterococcus [26] = assay: Antibacterial activity against vancomycin-resistant Enterococcus 3002043; format: functional; summary of the method: as §1
Enterococcus faecalis [27] = assay: Antibacterial activity against Enterococcus faecalis isolate 1; format: functional; summary of the method: as §4
[28] = test system: Bordetella bronchiseptica; assay: Antibacterial activity against Bordetella bronchiseptica NCTC 8344; format: functional; summary of the method: as §1
[29] = test system: Mycobacterium tuberculosis; assay: Antibacterial activity against Mycobacterium tuberculosis H37Rv; format: functional; summary of the method: as §3

## Cc1cc(C)c(O)c(/C=N/N=C(\N)c2ccncc2)c1
Staphylococcus aureus [1]
  MIC: inactive

## N/C(=N\N=C\c1cccc(O)c1O)c1ccncc1
Staphylococcus aureus [1]
  MIC: inactive
[2]
  Activity: inactive

## NNC(=O)c1ccncc1 [ISONIAZID]
PBMC [3]
  Activity: 12.4%

## N/C(=N\N=C\c1ccc(O)c(O)c1)c1ccncc1
Staphylococcus aureus [1]
  MIC: inactive
[2]
  Activity: inactive

## N/N=C(/N)c1ccncc1
PBMC [3]
  Activity: 13.8%

## CC(C)(C)c1cc(/C=N/N=C(\N)c2ccccn2)c(O)c(C(C)(C)C)c1
Staphylococcus aureus [1]
  MIC: inactive
[2]
  Activity: inactive

## CC(C)(C)c1cc(/C=N/N=C(\N)c2ccncc2)c(O)c(C(C)(C)C)c1
Staphylococcus aureus [4]
  MIC: 2 µg/mL (≈ 5.67 µM)
Escherichia coli [5]
  MIC: inactive
Staphylococcus aureus [1]
  MIC: 2 µg/mL (≈ 5.67 µM)
[6]
  inhibition at 6.25 µg/mL: 100%
Enterococcus [7]
  MIC: 2 µg/mL (≈ 5.67 µM)
Enterococcus faecalis [8]
  MIC: 2 µg/mL (≈ 5.67 µM)
Enterococcus faecalis [9]
  MIC: 2 µg/mL (≈ 5.67 µM)
Staphylococcus aureus [10]
  MIC: 2 µg/mL (≈ 5.67 µM)
Escherichia coli [11]
  MIC: inactive
Enterococcus faecium [12]
  MIC: 2 µg/mL (≈ 5.67 µM)
Enterococcus faecalis [13]
  MIC: 2 µg/mL (≈ 5.67 µM)
Enterococcus faecalis [14]
  MIC: 2 µg/mL (≈ 5.67 µM)
Enterococcus faecium [15]
  MIC: 2 µg/mL (≈ 5.67 µM)
Pseudomonas aeruginosa
  MIC: inactive
Enterococcus [16]
  MIC: 2 µg/mL (≈ 5.67 µM)
Enterococcus faecalis [17]
  MIC: 4 µg/mL (≈ 11.3 µM)
Enterococcus [18]
  MIC: 2 µg/mL (≈ 5.67 µM)
[19]
  MIC: inactive
Serratia marcescens
  MIC: inactive
Staphylococcus aureus [20]
  MIC: 2 µg/mL (≈ 5.67 µM)
Enterococcus [21]
  MIC: 2 µg/mL (≈ 5.67 µM)
Enterococcus [22]
  MIC: 2 µg/mL (≈ 5.67 µM)
[23]
  MIC: 2 µg/mL (≈ 5.67 µM)
PBMC [24]
  Activity: 100%
Klebsiella pneumoniae
  MIC: inactive
Enterobacter cloacae
  MIC: inactive
Enterococcus [25]
  MIC: 2 µg/mL (≈ 5.67 µM)
[2]
  Activity: inactive
Enterococcus [26]
  MIC: 2 µg/mL (≈ 5.67 µM)
Enterococcus faecalis [27]
  MIC: 2 µg/mL (≈ 5.67 µM)
[28]
  MIC: inactive
[29]
  MIC: 6.25 µg/mL (≈ 17.7 µM)

## N/C(=N\N=C\c1cc(Br)cc([N+](=O)[O-])c1O)c1ccncc1
Staphylococcus aureus [1]
  MIC: inactive
[2]
  Activity: inactive

## N/C(=N\N=C\c1ccccc1O)c1ccncc1
Staphylococcus aureus [1]
  MIC: inactive
PBMC [3]
  Activity: 11.7%

## N/C(=N\N=C\c1ccc(O)c(O)c1O)c1ccncc1
Staphylococcus aureus [1]
  MIC: 30 µg/mL (≈ 110 µM)
[2]
  Activity: inactive

## N/C(=N\N=C\c1cc(I)cc(I)c1O)c1ccncc1
Staphylococcus aureus [1]
  MIC: 10 µg/mL (≈ 20.3 µM)

## COc1cccc(/C=N/N=C(\N)c2ccncc2)c1O
Staphylococcus aureus [1]
  MIC: inactive
[2]
  Activity: inactive

## CC(C)(C)c1cc(/C=N/N=C(\N)c2cnccn2)c(O)c(C(C)(C)C)c1
Staphylococcus aureus [1]
  MIC: inactive
[2]
  Activity: inactive

## CC(C)(C)c1cc(C=O)c(O)c(C(C)(C)C)c1
PBMC [3]
  Activity: 32.7%

## CN[C@H](CC(C)C)C(=O)N[C@H]1C(=O)N[C@@H](CC(N)=O)C(=O)N[C@H]2C(=O)N[C@H]3C(=O)N[C@H](C(=O)N[C@H](C(=O)O)c4cc(O)cc(O)c4-c4cc3ccc4O)[C@H](O)c3ccc(c(Cl)c3)Oc3cc2cc(c3O[C@@H]2O[C@H](CO)[C@@H](O)[C@H](O)[C@H]2O[C@H]2C[C@](C)(N)[C@H](O)[C@H](C)O2)Oc2ccc(cc2Cl)[C@H]1O [VANCOMYCIN]
Staphylococcus aureus [4]
  MIC: 0.12 µg/mL (≈ 0.0828 µM)
Escherichia coli [5]
  MIC: > 16 µg/mL
Staphylococcus aureus [1]
  MIC: 0.05 µg/mL (≈ 0.0345 µM)
Enterococcus [7]
  MIC: 4 µg/mL (≈ 2.76 µM)
Enterococcus faecalis [8]
  MIC: 0.25 µg/mL (≈ 0.173 µM)
Enterococcus faecalis [9]
  MIC: 2 µg/mL (≈ 1.38 µM)
Staphylococcus aureus [10]
  MIC: 0.25 µg/mL (≈ 0.173 µM)
Escherichia coli [11]
  MIC: > 16 µg/mL
Enterococcus faecium [12]
  MIC: 0.12 µg/mL (≈ 0.0828 µM)
Enterococcus faecalis [13]
  MIC: 0.25 µg/mL (≈ 0.173 µM)
Enterococcus faecalis [14]
  MIC: 16 µg/mL (≈ 11 µM)
Enterococcus faecium [15]
  MIC: 0.12 µg/mL (≈ 0.0828 µM)
Pseudomonas aeruginosa
  MIC: > 16 µg/mL
Enterococcus [16]
  MIC: > 16 µg/mL
Enterococcus faecalis [17]
  MIC: 0.25 µg/mL (≈ 0.173 µM)
Enterococcus [18]
  MIC: > 16 µg/mL
[19]
  MIC: > 16 µg/mL
Serratia marcescens
  MIC: > 16 µg/mL
Staphylococcus aureus [20]
  MIC: 0.12 µg/mL (≈ 0.0828 µM)
Enterococcus [21]
  MIC: > 16 µg/mL
Enterococcus [22]
  MIC: 4 µg/mL (≈ 2.76 µM)
[23]
  MIC: 8 µg/mL (≈ 5.52 µM)
Klebsiella pneumoniae
  MIC: > 16 µg/mL
Enterobacter cloacae
  MIC: > 16 µg/mL
Enterococcus [25]
  MIC: 4 µg/mL (≈ 2.76 µM)
Enterococcus [26]
  MIC: 4 µg/mL (≈ 2.76 µM)
Enterococcus faecalis [27]
  MIC: 0.12 µg/mL (≈ 0.0828 µM)
[28]
  MIC: > 16 µg/mL

## N/C(=N\N=C\c1cc(O)c(O)cc1O)c1ccncc1
Staphylococcus aureus [1]
  MIC: 20 µg/mL (≈ 73.5 µM)
[2]
  Activity: inactive

## CC(C)(C)c1cc(/C=N/N=C(\N)c2ccncc2)cc(C(C)(C)C)c1O
Staphylococcus aureus [4]
  MIC: inactive
Escherichia coli [5]
  MIC: inactive
Staphylococcus aureus [1]
  MIC: > 256 µg/mL
[6]
  inhibition at 6.25 µg/mL: 75%
Enterococcus faecalis [8]
  MIC: inactive
Staphylococcus aureus [10]
  MIC: inactive
Escherichia coli [11]
  MIC: inactive
Enterococcus faecium [12]
  MIC: inactive
Enterococcus faecium [15]
  MIC: inactive
Pseudomonas aeruginosa
  MIC: inactive
[19]
  MIC: inactive
Serratia marcescens
  MIC: inactive
Staphylococcus aureus [20]
  MIC: > 256 µg/mL
[23]
  MIC: inactive
Klebsiella pneumoniae
  MIC: inactive
Enterobacter cloacae
  MIC: inactive
[2]
  Activity: inactive
Enterococcus faecalis [27]
  MIC: inactive
[28]
  MIC: inactive

## CC(=O)Oc1c(/C=N/N=C(\N)c2ccncc2)cc(C(C)(C)C)cc1C(C)(C)C
Staphylococcus aureus [1]
  MIC: 4 µg/mL (≈ 10.1 µM)
[2]
  Activity: inactive

## N/C(=N\N=C\c1cc([N+](=O)[O-])cc(Br)c1O)c1ccncc1
Staphylococcus aureus [1]
  MIC: inactive

## COc1cc([N+](=O)[O-])cc(/C=N/N=C(\N)c2ccncc2)c1O
Staphylococcus aureus [1]
  MIC: inactive
[2]
  Activity: inactive

## CC(C)(C)c1cc(/C=N/N=C(\N)c2ccc3ccccc3n2)c(O)c(C(C)(C)C)c1
Staphylococcus aureus [1]
  MIC: inactive
[2]
  Activity: inactive

## N/C(=N\N=C\c1cc([N+](=O)[O-])ccc1O)c1ccncc1
Staphylococcus aureus [1]
  MIC: 20 µg/mL (≈ 70.1 µM)
[2]
  Activity: inactive

## COc1c(/C=N/N=C(\N)c2ccncc2)cc(C(C)(C)C)cc1C(C)(C)C
Staphylococcus aureus [1]
  MIC: inactive

## COc1ccc(/C=N/N=C(\N)c2ccncc2)c(O)c1
Staphylococcus aureus [1]
  MIC: inactive
[2]
  Activity: inactive

## CC(C)(C)c1cc(/C=N/N=C(\N)c2cccnc2)c(O)c(C(C)(C)C)c1
Staphylococcus aureus [1]
  MIC: inactive
[2]
  Activity: inactive

## N/C(=N\N=C\c1c(O)cc(O)cc1O)c1ccncc1
Staphylococcus aureus [1]
  MIC: inactive
[2]
  Activity: inactive
